Results taken from ChEMBL document CHEMBL5303300, “EUbOPEN Chemogenomics Library - Multiplex” (2023).
Several values for one entry are separate records, joined by “and”; a condition that tells them apart may be missing. Equal values may be shown once.

Test system: Fibroblast
Assay: Multiplex assay against human fibroblast
Format: toxicity, cell-based
Conditions: number of replicates 2
Summary of the method: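 With compound added, live cells were imaged on a CQ1 microscope at 37°C and 5% CO2; staining with Hoechst33342, BioTracker Green Microtubule Cytoskeleton Dye, MitoTracker Red and Annexin V Alexa Fluor 680 had been done at seeding. The CellPathfinder machine-learning gating scheme split cells into Hoechst high-intensity objects or normal cells, normal cells into healthy, pyknosed or fragmented nuclei, and pyknosed cells into mitotic or apoptotic. The tubulin, mitochondrial-mass and membrane-permeability phenotypes are per cents of healthy-nucleus cells.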

[1] = 12 h, 1 µM, compound concentration 1 uM
[2] = 12 h, 10 µM, compound concentration 10 uM
[3] = 24 h, 1 µM, compound concentration 1 uM
[4] = 24 h, 10 µM, compound concentration 10 uM
[5] = 48 h, 1 µM, compound concentration 1 uM
[6] = 48 h, 10 µM, compound concentration 10 uM

## CSc1cc2c(cc1C(F)(F)F)N(C(=O)Nc1cccnc1)CC2
[1]
  Population Apoptotic (%): 50% and 34%
  Population Fragmented Nuclei (%): 9% and 17%
  Population Healthy Nuclei (%): 75% and 64%
  Population Hoechst High Intensity Objects (%): 0%
  Population Membrane Permeable-Phenotype (%): 6% and 2%
  Population Mitochondria Different-Phenotype (%): 0% and 2%
  Population Mitotic Cells (%): 50% and 65%
  Population Normal (%): 100%
  Population Pyknosed Nuclei (%): 15% and 17%
  Population Tubulin-Different-Phenotype (%): 5% and 10%
  Total Cell Count: 144 and 180
[2]
  Population Apoptotic (%): 22% and 26%
  Population Fragmented Nuclei (%): 4% and 13%
  Population Healthy Nuclei (%): 84% and 71%
  Population Hoechst High Intensity Objects (%): 0%
  Population Membrane Permeable-Phenotype (%): 2% and 5%
  Population Mitochondria Different-Phenotype (%): 0%
  Population Mitotic Cells (%): 77% and 73%
  Population Normal (%): 100%
  Population Pyknosed Nuclei (%): 11% and 15%
  Population Tubulin-Different-Phenotype (%): 8% and 2%
  Total Cell Count: 162 and 152
[3]
  Population Apoptotic (%): 42% and 51%
  Population Fragmented Nuclei (%): 5% and 14%
  Population Healthy Nuclei (%): 80% and 65%
  Population Hoechst High Intensity Objects (%): 0%
  Population Membrane Permeable-Phenotype (%): 1% and 4%
  Population Mitochondria Different-Phenotype (%): 0%
  Population Mitotic Cells (%): 57% and 48%
  Population Normal (%): 100% and 99%
  Population Pyknosed Nuclei (%): 13% and 20%
  Population Tubulin-Different-Phenotype (%): 9% and 11%
  Total Cell Count: 142 and 185
[4]
  Population Apoptotic (%): 20% and 33%
  Population Fragmented Nuclei (%): 9% and 15%
  Population Healthy Nuclei (%): 81% and 73%
  Population Hoechst High Intensity Objects (%): 0%
  Population Membrane Permeable-Phenotype (%): 4% and 3%
  Population Mitochondria Different-Phenotype (%): 0%
  Population Mitotic Cells (%): 80% and 66%
  Population Normal (%): 100%
  Population Pyknosed Nuclei (%): 8% and 11%
  Population Tubulin-Different-Phenotype (%): 9% and 3%
  Total Cell Count: 173 and 156
[5]
  Population Apoptotic (%): 55% and 70%
  Population Fragmented Nuclei (%): 14% and 16%
  Population Healthy Nuclei (%): 73% and 70%
  Population Hoechst High Intensity Objects (%): 0%
  Population Membrane Permeable-Phenotype (%): 5% and 8%
  Population Mitochondria Different-Phenotype (%): 0%
  Population Mitotic Cells (%): 44% and 29%
  Population Normal (%): 99% and 100%
  Population Pyknosed Nuclei (%): 11% and 12%
  Population Tubulin-Different-Phenotype (%): 4% and 7%
  Total Cell Count: 158 and 187
[6]
  Population Apoptotic (%): 54% and 46%
  Population Fragmented Nuclei (%): 7% and 14%
  Population Healthy Nuclei (%): 86% and 76%
  Population Hoechst High Intensity Objects (%): 0%
  Population Membrane Permeable-Phenotype (%): 3% and 2%
  Population Mitochondria Different-Phenotype (%): 0%
  Population Mitotic Cells (%): 45% and 53%
  Population Normal (%): 100%
  Population Pyknosed Nuclei (%): 5% and 9%
  Population Tubulin-Different-Phenotype (%): 4% and 3%
  Total Cell Count: 188 and 164

## COc1cc(N(C)c2ccnc3ccc(C(F)(F)F)cc23)cc(OC)c1OC
[1]
  Population Apoptotic (%): 43% and 38%
  Population Fragmented Nuclei (%): 7% and 10%
  Population Healthy Nuclei (%): 68% and 65%
  Population Hoechst High Intensity Objects (%): 0%
  Population Membrane Permeable-Phenotype (%): 10% and 7%
  Population Mitochondria Different-Phenotype (%): 0%
  Population Mitotic Cells (%): 56% and 61%
  Population Normal (%): 100% and 99%
  Population Pyknosed Nuclei (%): 23% and 24%
  Population Tubulin-Different-Phenotype (%): 21% and 18%
  Total Cell Count: 216 and 225
[2]
  Population Apoptotic (%): 48% and 39%
  Population Fragmented Nuclei (%): 6% and 11%
  Population Healthy Nuclei (%): 77% and 63%
  Population Hoechst High Intensity Objects (%): 0%
  Population Membrane Permeable-Phenotype (%): 4% and 9%
  Population Mitochondria Different-Phenotype (%): 5% and 4%
  Population Mitotic Cells (%): 51% and 60%
  Population Normal (%): 100%
  Population Pyknosed Nuclei (%): 15% and 24%
  Population Tubulin-Different-Phenotype (%): 33% and 40%
  Total Cell Count: 175 and 219
[3]
  Population Apoptotic (%): 48% and 50%
  Population Fragmented Nuclei (%): 7% and 13%
  Population Healthy Nuclei (%): 69% and 59%
  Population Hoechst High Intensity Objects (%): 0%
  Population Membrane Permeable-Phenotype (%): 8% and 4%
  Population Mitochondria Different-Phenotype (%): 1%
  Population Mitotic Cells (%): 51% and 49%
  Population Normal (%): 100% and 99%
  Population Pyknosed Nuclei (%): 23% and 27%
  Population Tubulin-Different-Phenotype (%): 24% and 14%
  Total Cell Count: 229 and 213
[4]
  Population Apoptotic (%): 60% and 54%
  Population Fragmented Nuclei (%): 9% and 12%
  Population Healthy Nuclei (%): 71% and 66%
  Population Hoechst High Intensity Objects (%): 0%
  Population Membrane Permeable-Phenotype (%): 4%
  Population Mitochondria Different-Phenotype (%): 3% and 6%
  Population Mitotic Cells (%): 39% and 45%
  Population Normal (%): 100% and 99%
  Population Pyknosed Nuclei (%): 18% and 20%
  Population Tubulin-Different-Phenotype (%): 27% and 30%
  Total Cell Count: 176 and 216
[5]
  Population Apoptotic (%): 66% and 47%
  Population Fragmented Nuclei (%): 8% and 14%
  Population Healthy Nuclei (%): 73% and 61%
  Population Hoechst High Intensity Objects (%): 0%
  Population Membrane Permeable-Phenotype (%): 1% and 7%
  Population Mitochondria Different-Phenotype (%): 0%
  Population Mitotic Cells (%): 33% and 52%
  Population Normal (%): 100%
  Population Pyknosed Nuclei (%): 18% and 23%
  Population Tubulin-Different-Phenotype (%): 10% and 12%
  Total Cell Count: 229 and 214
[6]
  Population Apoptotic (%): 64% and 75%
  Population Fragmented Nuclei (%): 9% and 12%
  Population Healthy Nuclei (%): 72% and 70%
  Population Hoechst High Intensity Objects (%): 0%
  Population Membrane Permeable-Phenotype (%): 0% and 1%
  Population Mitochondria Different-Phenotype (%): 3% and 5%
  Population Mitotic Cells (%): 35% and 24%
  Population Normal (%): 99% and 100%
  Population Pyknosed Nuclei (%): 18% and 16%
  Population Tubulin-Different-Phenotype (%): 35% and 25%
  Total Cell Count: 173 and 226
